Published values gathered from unrelated publications.
Lines come from different studies, so protocols differ.
Target: Mitogen-activated protein kinase 11 (MAPK11, Homo sapiens, UniProt Q15759)

| Compound | test | conditions | remaining binding |
| --- | --- | --- | --- |
| CCS(=O)(=O)c1cc2cc(C[C@@](O)(CC(C)(C)c3ccc(F)cc3C(N)=O)C(F)(F)F)[nH]c2cn1 | cell-free assay, competition with immobilised ligand | 1 µM | 100% |
| C[C@@H]1CN(c2ccc3ncc(-c4ccc5[nH]nc(C6CC6)c5c4)n3n2)C[C@H](C)O1 | binding, competition with immobilised ligand | 0.5 µM | 100% |
| O=C(N[C@H]1CCCCC/C=C\C2C[C@@]2(C(=O)O)NC(=O)[C@@H]2C[C@@H](Oc3ccncc3)CN2C1=O)OC1CCCC1 (stereo partly shown) | binding, competition with immobilised ligand | 1 µM | 100% |
| CN(c1nccc(-c2cnn3ncccc23)n1)C1CC1 | binding | 1 µM | 89% |
| CNC(=O)[C@@H]1CC[C@@H](n2c(-c3ccc4cnccc4c3)nc3ccc(C(=O)NCc4cccc(C(N)=O)c4)cc32)C1 | binding, competition with immobilised ligand | 1 µM | 100% |
| CN(C)c1nccc(-c2cnn3ncccc23)n1 | binding, competition with immobilised ligand | 1 µM | 100% |
| N#Cc1ccccc1CSc1nnc2c(n1)[nH]c1ccccc12 | binding, competition with immobilised ligand | 10 µM | 94% |
| CN(C)CC#Cc1ccc(OCCCc2sc(N3CCc4cccc(C(=O)Nc5nc6ccccc6s5)c4C3)nc2C(=O)O)c(F)c1 | cell-free assay, competition with immobilised ligand | 1 µM | 100% |
| COc1ncc2cc3ccccc3nc2c1C#N | cell-free assay, competition with immobilised ligand | 5 µM | 92% |
| O=C(NCC1CCOCC1)c1n[nH]cc1NC(=O)c1c(F)cccc1F | binding, competition with immobilised ligand | 1 µM | 96% |
| C[C@@H]1CCN(c2nccc(-c3cnn4ncccc34)n2)C1 | binding, competition with immobilised ligand | 1 µM | 100% |
| COc1cnc(Nc2cccc(S(N)(=O)=O)c2)nc1N1CCN(c2ccccc2)C(=O)C1 | binding, competition with immobilised ligand | 1 µM | 100% |
| O=C(c1ccc(Nc2ncc(Cl)c(-c3cc4ccccc4s3)n2)cc1)N1CCC(N2CCCC2)CC1 | binding, competition with immobilised ligand | 1 µM | 82% |
| C[C@@H]1CN(c2cc(-c3n[nH]c4ccc(OC5(C)CC5)cc34)ncn2)C[C@H](C)O1 | cell-free assay, competition with immobilised ligand | 0.1 µM | 89% |
| CN(C)c1ncc(F)c(-c2cnn3ncccc23)n1 | binding, competition with immobilised ligand | 1 µM | 100% |
| Cc1cc(C)c(-n2ccn3nc(-c4cccnc4)cc23)cc1NC(=O)c1cc(C#N)cc(S(F)(F)(F)(F)F)c1 | cell-free assay, competition with immobilised ligand | 0.1 µM | 93.4% |
| Nc1ncc2c(n1)-c1c([nH]c3ccc(C#CC4CC4)cc13)CCCC2 | binding, competition with immobilised ligand | 1 µM | 100% |
| O=C(NCCCN1CCOCC1)c1ccc(Nc2nccc(-c3cc4ccccc4s3)n2)cc1 | binding, competition with immobilised ligand | 1 µM | 98% |
| O=S(=O)(NC1CCC(c2cc(F)ccc2F)(S(=O)(=O)c2ccc(Cl)cc2)CC1)C(F)(F)F (stereo not shown) | cell-free assay, competition with immobilised ligand | 1 µM | 94% |
| O=C(NCCCN1CCOCC1)c1ccc(Nc2ncc(Cl)c(-c3ccc(Cl)s3)n2)cc1 | binding, competition with immobilised ligand | 1 µM | 98% |
| CN(CCCC(F)(F)F)c1nccc(-c2cnn3ncccc23)n1 | binding, competition with immobilised ligand | 1 µM | 93% |
| C[C@@]1(Cc2ccc(C#N)cc2)C(=O)N(c2cc(Cl)cc(Cl)c2)c2ncc(C(=O)NC3(c4nc(C5CCC5)no4)CC3)n21 | cell-free assay, competition with immobilised ligand | 1 µM | 100% |
